According to article PMC4772774 (Journal of medicinal chemistry, 2015):
Read-outs that look alike come from different tables or passages of the source.

Key:
[1] = target: T1, δ-opioid receptor (DOR) (Rattus norvegicus, UniProt P33533); assay: Agonist stimulation of [35S]GTPγS binding, C6-DOR membranes; format: biochemical; details: dns: does not stimulate; for EC50 DOR: [35S]GTPγS binding, mean (S.E.M.), n=3; for % stimulation DOR: percent maximal stimulation relative to DPDPE at 10 µM
Outline: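 C6 rat glioma cells stably expressing rat DOR; membranes (10–20 µg protein) incubated 1 h at 25°C in 50 mM Tris-HCl, 100 mM NaCl, 5 mM MgCl2, pH 7.4, with 0.1 nM [35S]GTPγS, 30 µM GDP and varying test compound.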

[2] = target: T2, κ-opioid receptor (KOR) (Homo sapiens, UniProt P41145); details: [35S]GTPγS binding; dns: does not stimulate; previously published, ref [1]; cited from earlier work
[3] = target: T3, µ-opioid receptor (MOR) (Rattus norvegicus, UniProt P33535); details: relative to DAMGO at 10 µM; previously published, ref [1]; cited from earlier work
[4] = target: T2, κ-opioid receptor (KOR); assay: Agonist stimulation of [35S]GTPγS binding, CHO-KOR membranes; format: biochemical; details: for EC50 KOR: [35S]GTPγS binding, mean (S.E.M.), n=3 (footnote d: n=2), dns: does not stimulate
[5] = target: T3, µ-opioid receptor (MOR); assay: [3H]diprenorphine competitive displacement binding, C6-MOR membranes
[6] = target: T3, µ-opioid receptor (MOR); assay: Agonist stimulation of [35S]GTPγS binding, C6-MOR membranes; format: biochemical; details: dns: does not stimulate
Outline: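 C6 rat glioma cells stably expressing rat MOR were grown in DMEM/10% FBS. Membranes (10–20 µg protein) were incubated 1 h at 25 °C in 50 mM Tris-HCl, 100 mM NaCl, 5 mM MgCl2, pH 7.4, with 0.1 nM [35S]GTPγS, 30 µM GDP and varying compound concentrations. Samples were GF/C-filtered and scintillation-counted. Stimulation was expressed relative to 10 µM DAMGO.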

[7] = target: T1, δ-opioid receptor (DOR); details: [35S]GTPγS binding; dns: does not stimulate; previously published, ref [1]; cited from earlier work
[8] = target: DOR (Rattus norvegicus, UniProt P33533); assay: Antagonism of the DOR agonist DPDPE; format: biochemical
[9] = tested on: C57BL/6 mice; assay: Mouse warm water tail withdrawal; format: in vivo; details: 10 mg/kg ip
[10] = Plasma stability testing; format: in vitro ADME; details: in plasma after 30 min

T2 sequence (P41145 whole entry): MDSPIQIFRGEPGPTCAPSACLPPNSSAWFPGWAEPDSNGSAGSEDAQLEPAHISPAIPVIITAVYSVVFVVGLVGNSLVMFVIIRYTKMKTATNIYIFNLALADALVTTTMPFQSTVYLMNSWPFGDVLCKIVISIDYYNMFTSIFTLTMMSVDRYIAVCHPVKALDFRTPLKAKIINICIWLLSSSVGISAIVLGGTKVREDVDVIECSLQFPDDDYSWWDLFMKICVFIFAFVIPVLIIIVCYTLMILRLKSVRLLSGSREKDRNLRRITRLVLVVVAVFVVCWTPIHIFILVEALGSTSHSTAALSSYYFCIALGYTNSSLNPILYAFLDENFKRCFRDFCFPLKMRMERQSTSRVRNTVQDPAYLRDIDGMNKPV
T3 sequence (P33535 whole entry): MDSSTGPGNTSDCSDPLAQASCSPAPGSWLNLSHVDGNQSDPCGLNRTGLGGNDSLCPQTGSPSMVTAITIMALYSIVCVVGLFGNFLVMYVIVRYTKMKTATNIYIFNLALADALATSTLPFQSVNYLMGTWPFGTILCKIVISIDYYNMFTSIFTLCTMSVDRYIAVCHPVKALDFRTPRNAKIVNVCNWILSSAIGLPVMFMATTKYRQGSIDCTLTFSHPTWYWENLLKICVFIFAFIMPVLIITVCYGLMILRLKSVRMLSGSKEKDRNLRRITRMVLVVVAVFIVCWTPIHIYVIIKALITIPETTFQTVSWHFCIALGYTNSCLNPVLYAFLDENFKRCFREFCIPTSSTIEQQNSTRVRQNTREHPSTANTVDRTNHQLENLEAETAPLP
T1 sequence (P33533 whole entry): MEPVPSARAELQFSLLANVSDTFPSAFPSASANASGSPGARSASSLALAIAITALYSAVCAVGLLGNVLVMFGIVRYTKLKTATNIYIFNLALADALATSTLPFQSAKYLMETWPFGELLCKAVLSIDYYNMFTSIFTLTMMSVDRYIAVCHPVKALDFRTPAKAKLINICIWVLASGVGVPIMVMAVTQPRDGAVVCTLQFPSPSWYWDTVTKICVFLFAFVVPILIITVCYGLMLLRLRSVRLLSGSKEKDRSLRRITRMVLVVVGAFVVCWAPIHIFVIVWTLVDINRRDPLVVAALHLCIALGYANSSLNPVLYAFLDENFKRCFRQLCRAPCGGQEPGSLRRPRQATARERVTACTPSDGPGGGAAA
Sequence of DOR (P33533 whole entry): as above

Row | Compound | EC50 DOR [1] | % stimulation DOR [1] | EC50 KOR [4] | further results
1 | CC(=O)N1CC[C@@H](NC(=O)[C@@H](N)Cc2c(C)cc(O)cc2C)c2cc(CC3Cc4ccccc4C3)ccc21 [14f, (S)-N-((R)-1-Acetyl-6-((2,3-dihydro-1H–inden-2-yl)methyl)-1,2,3,4-tetrahydroquinolin-4-yl)-2-amino-3-(4-hydroxy-2,6-dimethylphenyl)propanamide] | dns | dns | – | –
2 | Cc1cc(O)cc(C)c1C[C@H](N)C(=O)N[C@@H]1CCNc2ccc(Cc3cccc4ccccc34)cc21 [14k, (S)-2-Amino-3-(4-hydroxy-2,6-dimethylphenyl)-N-((R)-6-(naphthalen-1-ylmethyl)-1,2,3,4-tetrahydroquinolin-4-yl)propanamide] | – | – | – | EC50 KOR [2]: dns; % stimulation MOR [3]: 93 (5) %
3 | CC(=O)N1CC[C@@H](NC(=O)[C@@H](N)Cc2c(C)cc(O)cc2C)c2cc(CC3CCc4ccccc43)ccc21 (mixture of isomers) [14g, (S)-N-((R)-1-Acetyl-6-(((R/S)-2,3-dihydro-1H–inden-1-yl)methyl)-1,2,3,4-tetrahydroquinolin-4-yl)-2-amino-3-(4-hydroxy-2,6-dimethylphenyl)propanamide] | dns | dns | – | EC50 [4]: > 1000 nM
4 | Cc1cc(O)cc(C)c1C[C@H](N)C(=O)N[C@@H]1CCCc2ccc(CC3CCCCC3)cc21 [14n, (S)-2-Amino-N-((R)-7-(cyclohexylmethyl)-1,2,3,4-tetrahydronaphthalen-1-yl)-3-(4-hydroxy-2,6-dimethylphenyl)propanamide] | dns | dns | – | Ki [5]: 0.12 nM; EC50 MOR ([6]; [35S]GTPγS binding, mean (S.E.M.), n=3): dns; % stimulation MOR ([6]; percent maximal stimulation relative to DAMGO at 10 µM): dns
5 | Cc1cc(O)cc(C)c1C[C@H](N)C(=O)N[C@@H]1CCNc2ccc(CC3CCc4ccccc43)cc21 (mixture of isomers) [14h, (S)-2-Amino-N-((R)-6-(((R/S)-2,3-dihydro-1H–inden-1-yl)methyl)-1,2,3,4-tetrahydroquinolin-4-yl)-3-(4-hydroxy-2,6-dimethylphenyl)propanamide] | dns | dns | – | –
6 | Cc1cc(O)cc(C)c1C[C@H](N)C(=O)N[C@@H]1CCNc2ccc(Cc3ccc4ccccc4c3)cc21 [14j, (S)-2-Amino-3-(4-hydroxy-2,6-dimethylphenyl)-N-((R)-6-(naphthalen-2-ylmethyl)-1,2,3,4-tetrahydroquinolin-4-yl)propanamide] | – | – | – | EC50 KOR [2]: dns; EC50 DOR [7]: dns; % stimulation MOR [3]: 96 (3) %
7 | CC(=O)N1CC[C@@H](NC(=O)[C@@H](N)Cc2c(C)cc(O)cc2C)c2cc(Cc3ccc4ccccc4c3)ccc21 [14a, (S)-N-((R)-1-Acetyl-6-(naphthalen-2-ylmethyl)-1,2,3,4-tetrahydroquinolin-4-yl)-2-amino-3-(4-hydroxy-2,6-dimethylphenyl)propanamide] | dns | dns | dns ^d | Kb [8]: 1.98 nM; duration of maximal antinociception ([9]; mouse WWTW time course): approximately 200 min; duration of action compared to 14i ([9]; mouse WWTW, relative to original lead 14i): greater than 3 times; plasma stability [10]: fully stable
8 | Cc1cc(O)cc(C)c1C[C@H](N)C(=O)N[C@@H]1CCCc2ccc(Cc3ccccc3)cc21 [14m, (S)-2-Amino-N-((R)-7-benzyl-1,2,3,4-tetrahydronaphthalen-1-yl)-3-(4-hydroxy-2,6-dimethylphenyl) propanamide] | dns | dns | dns | –
9 | CC(=O)N1CC[C@@H](NC(=O)[C@@H](N)Cc2c(C)cc(O)cc2C)c2cc(CC3CCCCC3)ccc21 [14c, (S)-N-((R)-1-Acetyl-6-(cyclohexylmethyl)-1,2,3,4-tetrahydroquinolin-4-yl)-2-amino-3-(4-hydroxy-2,6-dimethylphenyl)propanamide] | – | 26 (5) % | – | –
10 | Cc1cc(O)cc(C)c1C[C@H](N)C(=O)N[C@@H]1CCNc2ccc(CC3CCCCC3)cc21 [14b, (S)-2-Amino-N-((R)-6-(cyclohexylmethyl)-1,2,3,4-tetrahydroquinolin-4-yl)-3-(4-hydroxy-2,6-dimethylphenyl)propanamide] | dns | dns | – | –
11 | CC(=O)N1CC[C@@H](NC(=O)[C@@H](N)Cc2c(C)cc(O)cc2C)c2cc(Cc3ccccc3)ccc21 [14e, (S)-N-((R)-1-Acetyl-6-benzyl-1,2,3,4-tetrahydroquinolin-4-yl)-2-amino-3-(4-hydroxy-2,6-dimethylphenyl)propanamide] | – | 26 (3) % | – | –
12 | Cc1cc(O)cc(C)c1C[C@H](N)C(=O)N[C@@H]1CCCc2ccc(Cc3ccc4ccccc4c3)cc21 [14o, (S)-2-Amino-3-(4-hydroxy-2,6-dimethylphenyl)-N-((R)-7-(naphthalen-2-ylmethyl)-1,2,3,4-tetrahydronaphthalen-1-yl)propanamide] | dns | dns | dns | –
13 | CC(=O)N1CC[C@@H](NC(=O)[C@@H](N)Cc2c(C)cc(O)cc2C)c2cc(Cc3cccc4ccccc34)ccc21 [14d, (S)-N-((R)-1-Acetyl-6-(naphthalen-1-ylmethyl)-1,2,3,4-tetrahydroquinolin-4-yl)-2-amino-3-(4-hydroxy-2,6-dimethylphenyl)propanamide] | dns | dns | dns ^d | Kb [8]: 27.5 nM; plasma stability [10]: fully stable
14 | Cc1cc(O)cc(C)c1C[C@H](N)C(=O)N[C@@H]1CCNc2ccc(CC3Cc4ccccc4C3)cc21 [14l, (S)-2-Amino-N-((R)-6-((2,3-dihydro-1H–inden-2-yl)methyl)-1,2,3,4-tetrahydroquinolin-4-yl)-3-(4-hydroxy-2,6-dimethylphenyl)propanamide] | – | – | – | % stimulation MOR [3]: 86 (1) %
15 | Cc1cc(O)cc(C)c1C[C@H](N)C(=O)N[C@@H]1CCCc2ccc(Cc3cccc4ccccc34)cc21 [14p, (S)-2-Amino-3-(4-hydroxy-2,6-dimethylphenyl)-N-((R)-7-(naphthalen-1-ylmethyl)-1,2,3,4-tetrahydronaphthalen-1-yl)propanamide] | dns | dns | dns ^d | –
